Source: ChEMBL document CHEMBL1146219, “Synthesis and evaluation of novel radioiodinated benzamides for malignant melanoma” (J Med Chem, 2007)

Tests used:
Settings in all cases: in vivo
[1] = Biodistribution in melanoma of B16F0 tumor bearing C57BL/6J mouse at 0.37-0.74 MBq, iv after 72 hrs; type: ADME, organism-based, B16-F0
Procedure, shortened: (§1)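 Female C57BL/6J mice (15-18 g) carrying s.c. B16F0 flank tumors (0.1 mL of 3 × 10⁶ viable cells per mL in Ca²⁺/Mg²⁺-free PBS, inoculated at 6-7 weeks, used 10 days later). [¹²³I]tracer 0.37-0.74 MBq in saline, 100 µL, tail-vein i.v. Groups of n = 5 killed at 1-72 h. Organs weighed and γ-counted, carcass activity also counted, values as %ID/g.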

[2] = Biodistribution in melanoma of B16F0 tumor bearing C57BL/6J mouse at 0.37-0.74 MBq, iv after 6 hrs; type: ADME, organism-based, B16-F0; procedure, shortened: as §1
[3] = system: Kidney; assay: Biodistribution in kidney of B16F0 tumor bearing C57BL/6J mouse at 0.37-0.74 MBq, iv after 1 hr in presence of haloperidol; type: ADME, organism-based
Procedure, shortened: (§2)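 Haloperidol blocking in B16F0-bearing C57BL/6J mice: 1 mg/kg haloperidol was given iv 5 min before the iv [¹²³I]benzamide (0.37-0.74 MBq). Groups of n = 5 were killed at 1 or 24 h. Tissues were weighed and γ-counted as in the biodistribution study and compared with untreated controls by one-way ANOVA, with p < 0.01 taken as significant.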

[4] = system: Liver; assay: Biodistribution in liver of B16F0 tumor bearing C57BL/6J mouse at 0.37-0.74 MBq, iv after 3 hrs; type: ADME, organism-based
Procedure, shortened: (§3)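 Female C57BL/6J mice (15-18 g) were given B16F0 cells subcutaneously in the left flank (0.1 mL of 3 × 10⁶ viable cells/mL in Ca²⁺/Mg²⁺-free PBS) at 6-7 weeks and used after ten days. [¹²³I]benzamide (0.37-0.74 MBq, 100 µL, saline) was injected via the tail vein. Groups of n = 5 were killed by CO₂ and cervical dislocation. Organs were weighed and γ-counted, and the carcass was counted too.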

[5] = system: Lung; assay: Biodistribution in lung of B16F0 tumor bearing C57BL/6J mouse at 0.37-0.74 MBq, iv after 48 hrs; type: ADME, organism-based; procedure, shortened: as §3
[6] = system: Brain; assay: Biodistribution in brain of B16F0 tumor bearing C57BL/6J mouse at 0.37-0.74 MBq, iv after 48 hrs; type: ADME, organism-based; procedure, shortened: as §3
[7] = Biodistribution in tumor of B16F0 tumor bearing C57BL/6J mouse at 0.37-0.74 MBq, iv after 1 hr in presence of haloperidol; type: ADME, organism-based, B16-F0
Procedure, shortened: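 B16F0 tumor-bearing C57BL/6J mice, groups of n = 5, given haloperidol 1 mg/kg i.v. 5 min before the i.v. [¹²³I]tracer (0.37-0.74 MBq). Killed at 1 or 24 h. Tissues γ-counted as for biodistribution and compared with untreated controls by one-way ANOVA, significance p < 0.01.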

[8] = system: Blood; assay: Biodistribution in blood of B16F0 tumor bearing C57BL/6J mouse at 0.37-0.74 MBq, iv after 72 hrs; type: ADME, organism-based; procedure, shortened: as §3
[9] = system: Liver; assay: Biodistribution in liver of B16F0 tumor bearing C57BL/6J mouse at 0.37-0.74 MBq, iv after 1 hr in presence of haloperidol; type: ADME, organism-based; procedure, shortened: as §2
[10] = Biodistribution in melanoma of B16F0 tumor bearing C57BL/6J mouse at 0.37-0.74 MBq, iv after 48 hrs; type: ADME, organism-based, B16-F0; procedure, shortened: as §3
[11] = system: Lung; assay: Biodistribution in lung of B16F0 tumor bearing C57BL/6J mouse at 0.37-0.74 MBq, iv after 3 hrs; type: ADME, organism-based; procedure, shortened: as §3
[12] = Biodistribution in melanoma of B16F0 tumor bearing C57BL/6J mouse at 0.37-0.74 MBq, iv after 3 hrs; type: ADME, organism-based, B16-F0; procedure, shortened: as §3
[13] = system: Blood; assay: Biodistribution in blood of B16F0 tumor bearing C57BL/6J mouse at 0.37-0.74 MBq, iv after 1 hr; type: ADME, organism-based; procedure, shortened: as §3
[14] = Biodistribution in melanoma of B16F0 tumor bearing C57BL/6J mouse at 0.37-0.74 MBq, iv after 24 hrs; type: ADME, organism-based, B16-F0; procedure, shortened: as §3
[15] = system: Blood; assay: Biodistribution in blood of B16F0 tumor bearing C57BL/6J mouse at 0.37-0.74 MBq, iv after 24 hrs; type: ADME, organism-based; procedure, shortened: as §3
[16] = system: Lung; assay: Biodistribution in lung of B16F0 tumor bearing C57BL/6J mouse at 0.37-0.74 MBq, iv after 24 hrs; type: ADME, organism-based; procedure, shortened: as §3
[17] = system: Lung; assay: Biodistribution in lung of B16F0 tumor bearing C57BL/6J mouse at 0.37-0.74 MBq, iv after 1 hr in presence of haloperidol; type: ADME, organism-based; procedure, shortened: as §2
[18] = system: Brain; assay: Biodistribution in brain of B16F0 tumor bearing C57BL/6J mouse at 0.37-0.74 MBq, iv after 1 hr; type: ADME, organism-based; procedure, shortened: as §3

Q: For `CCCCN(C)CCCCNC(=O)c1cc([123I])c(NC(C)=O)cc1OC`, which Drug uptake [1] is on record?
A: 2.2 % ID/g

Q: And the Drug uptake [2]?
A: 8.4 % ID/g

Q: And the Drug uptake [3]?
A: 17.3 % ID/g

Q: What about the Drug uptake [4] of the same molecule?
A: 5 % ID/g

Q: What about the Drug uptake [5] of the same molecule?
A: 0.08 % ID/g

Q: And the Drug uptake [6]?
A: 0.01 % ID/g

Q: What about the Drug uptake [7] of the same molecule?
A: 6.1 % ID/g

Q: And the Drug uptake [8]?
A: 0.05 % ID/g

Q: And the Drug uptake [9]?
A: 15.6 % ID/g

Q: And the Drug uptake [10]?
A: 4.6 % ID/g

Q: And the Drug uptake [11]?
A: 0.95 % ID/g

Q: What about the Drug uptake [12] of the same molecule?
A: 9.7 % ID/g

Q: What about the Drug uptake [13] of the same molecule?
A: 1.2 % ID/g

Q: And the Drug uptake [14]?
A: 6.1 % ID/g

Q: And the Drug uptake [15]?
A: 0.11 % ID/g

Q: What about the Drug uptake [16] of the same molecule?
A: 0.1 % ID/g

Q: And the Drug uptake [17]?
A: 1.54 % ID/g

Q: And the Drug uptake [18]?
A: 0.07 % ID/g
